Assay results taken from ChEMBL document CHEMBL1177885, “Synthesis and biological activity of 2-(trifluoromethyl)-1H-benzimidazole derivatives against some protozoa and Trichinella spiralis” (Eur J Med Chem, 2010).
The source made the active and inactive calls. The rule behind the calls is not given here.

Legend:
[1] = tested on: Trichinella spiralis; experiment: Antitrichinellosis activity against Trichinella spiralis ML assessed as reduction of parasites viability at 1.8 uM after 3 days by MTT assay; assay type: functional
In short: (§1)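 1000 muscle larvae per well in RPMI 1640 were exposed to 0.18, 0.37 or 1.80 compound for 3 days at 37 °C in humid 5% CO2, with medium and compound renewed daily. Viability was read by MTT colorimetry as percent reduction of metabolic activity.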

[2] = tested on: Trichinella spiralis; experiment: Antitrichinellosis activity against Trichinella spiralis ML assessed as reduction of parasites viability at 0 37 uM after 3 days by MTT assay; assay type: functional; in short: as §1
[3] = tested on: Entamoeba histolytica; experiment: Antiprotozoal activity against Entamoeba histolytica HM-1:IMSS after 48 hrs; assay type: functional, organism-based
In short: (§2)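 Trophozoites were grown in modified TYI-S-33 with 10% calf serum, with bovine bile added for Giardia. 5 × 10⁴ trophozoites (Giardia, Trichomonas) or 6 × 10³ (Entamoeba) were exposed to increasing concentrations for 48 h at 37 °C, with DMSO as negative control. Cells were washed, regrown 48 h drug-free, and counted. IC50 was by Probit analysis, in triplicate, repeated at least twice.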

[4] = tested on: Trichomonas vaginalis; experiment: Antiprotozoal activity against Trichomonas vaginalis G3 after 48 hrs; assay type: functional, organism-based; settings: G3, 48 h; in short: as §2
[5] = tested on: Leishmania mexicana; experiment: Antileishmanial activity against Leishmania mexicana MHOM/MX92/UAY68 after 48 hrs; assay type: functional, organism-based; settings: MHOM/MX92/UAY68, 48 h
In short: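 Promastigotes at 2 × 10⁴/mL in RPMI 1640 with 10% FBS, 26 °C, were exposed to 0.1, 0.5, 1.5, 10 and 20 (final) of compound, with DMSO as negative control. Each concentration was run in triplicate. Parasites were fixed in 0.14 M NaCl/3.7% formaldehyde and counted in a Neubauer chamber.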

[6] = tested on: Trichinella spiralis; experiment: Antitrichinellosis activity against Trichinella spiralis ML assessed as reduction of parasites viability at 0.18 uM after 3 days by MTT assay; assay type: functional; in short: as §1
[7] = tested on: Giardia intestinalis; experiment: Antiprotozoal activity against Giardia intestinalis IMSS:0989:1 after 48 hrs; assay type: functional, organism-based; settings: Giardia duodenalis, IMSS:0989:1, 48 h; in short: as §2
[8] = tested on: Trichinella spiralis; experiment: Antitrichinellosis activity against muscle larvae pahse of Trichinella spiralis ML larvae infected in mouse assessed as reduction of parasites level at 75 mg/kg administered for 7 consecutive days from day 28 postinfection measured on day 7 relative to control; assay type: functional; parameters: scale not given: the % may be the effect or the level left
In short: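 Groups of 10 mice were infected with 800 muscle larvae and treated at 75 mg/Kg from day 28 post-infection for 7 consecutive days. Mice were killed 7 days after treatment and muscle larvae recovered. Read-out was percent larval load reduction.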

[9] = tested on: Trichinella spiralis; experiment: Antitrichinellosis activity against adult phase of Trichinella spiralis ML infected in mouse assessed as reduction of parasites level at 50 mg/kg administered 3 days after postinfection measured after 6 days relative to control; assay type: functional; parameters: scale not given: the % may be the effect or the level left
In short: (§3)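 Groups of six mice were infected with 800 muscle larvae and given a single dose on day 3 post-infection. Mice were killed on day 6 post-infection and intestinal adults recovered. Read-out was percent adult load reduction.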

[10] = tested on: Trichinella spiralis; experiment: Antitrichinellosis activity against adult phase of Trichinella spiralis ML infected in mouse assessed as reduction of parasites level at 75 mg/kg administered 3 days after postinfection measured after 6 days relative to control; assay type: functional; parameters: scale not given: the % may be the effect or the level left; in short: as §3

IC50 [3] | IC50 [4] | IC50 [5] | IC50 [7] | SMILES | Activity [1] | Activity [2] | Activity [6] | Activity [8] | Activity [9] | Activity [10]
0.019 µM | 0.11 µM | 4.1 µM | 0.063 µM | Cn1c(C(F)(F)F)nc2ccc(Oc3cccc(Cl)c3Cl)cc21 | 67% | 48% | 44% | – | – | –
– | – | – | – | CSc1nc2cc(Oc3cccc4ccccc34)c(Cl)cc2[nH]1 | – | – | – | 24% | 28% | –
0.02 µM | – | – | 0.031 µM | FC(F)(F)c1nc2cc(Oc3cccc(Cl)c3Cl)c(Cl)cc2[nH]1 | – | – | – | – | – | –
– | 0.238 µM | – | – | Cn1c(C(F)(F)F)nc2cc(Cl)ccc21 | 39% | – | – | – | – | –
0.019 µM | 0.086 µM | 13.8 µM | 0.005 µM | FC(F)(F)c1nc2cc(Oc3cccc4ccccc34)c(Cl)cc2[nH]1 | 65% | 50% | 43% | 40% | 69% | 80%
– | 0.235 µM | 20.8 µM | – | FC(F)(F)c1nc2cc(Cl)c(Cl)cc2[nH]1 | 19% | – | – | – | – | –
– | – | – | – | CSc1nc2cc(Cl)c(Oc3cccc(Cl)c3Cl)cc2[nH]1 [TRICLABENDAZOLE] | – | – | – | 25% | 41% | 7%
0.038 µM | 0.97 µM | 65.2 µM | 0.023 µM | Cn1c(C(F)(F)F)nc2cc(Oc3cccc4ccccc34)c(Cl)cc21 | 63% | 29% | 15% | 64% | inactive | 36%
– | 0.216 µM | – | – | Cc1ncc([N+](=O)[O-])n1CCO [METRONIDAZOLE] | – | – | – | – | – | –
0.009 µM | 0.016 µM | 24 µM | 0.03 µM | Cn1c(C(F)(F)F)nc2cc(Oc3cccc(Cl)c3Cl)ccc21 | 80% | 62% | 54% | 46% | – | 58%
– | – | – | – | CCCSc1ccc2[nH]c(NC(=O)OC)nc2c1 [ALBENDAZOLE] | 67% | 61.9% | 58.6% | 63% | 62% | 73%
0.017 µM | 0.451 µM | 50.1 µM | 0.012 µM | Cn1c(C(F)(F)F)nc2cc(Cl)c(Oc3cccc4ccccc34)cc21 | 18% | 14% | 6% | – | – | –
– | – | 2.42 µM | – | N=C(N)c1ccc(OCCCCCOc2ccc(C(=N)N)cc2)cc1 [PENTAMIDINE] | – | – | – | – | – | –

SMILES | IC50 [3] | IC50 [4] | IC50 [5] | IC50 [7] | Activity [1] | Activity [2] | Activity [6] | Activity [8] | Activity [9] | Activity [10]
FC(F)(F)c1nc2cc(Oc3cccc(Cl)c3Cl)ccc2[nH]1 | 0.018 µM | 0.535 µM | – | 0.054 µM | 29% | 24% | 20% | – | – | –
